# According to ChEMBL document CHEMBL4138242, “Synthesis and antibacterial evaluation of novel cationic chalcone derivatives possessing broad spectrum antibacterial activity” (Eur J Med Chem, 2018):
# The source made the active and inactive calls. The rule behind the calls is not given here.
# Tests used:
# Escherichia coli [1] = test: Antibacterial activity against drug-resistant NDM1 producing Escherichia coli clinical isolate CF-13-61 after 16 to 20 hrs by broth microdilution method; type: functional
# Method in brief: (§1)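 CLSI broth microdilution in Mueller-Hinton broth. A 4-6 h culture was diluted to about 10⁶ CFU/mL and mixed 1:1 with compound dilutions prepared at 256 to 0.5 µg/mL from aqueous stocks. Plates were incubated at 37 °C for 16-20 h and read visually for MIC. Each concentration was run in duplicate, and the experiment was repeated at least twice. Vancomycin and meropenem were comparators.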
# Staphylococcus aureus [2] = test: Antibacterial activity against methicillin-resistant Staphylococcus aureus clinical isolate 0831010 after 16 to 20 hrs by broth microdilution method; type: functional; method in brief: as §1
# Escherichia coli [3] = test: Antibacterial activity against drug-resistant NDM1 producing Escherichia coli clinical isolate Ecl-14-56 after 16 to 20 hrs by broth microdilution method; type: functional; method in brief: as §1
# Escherichia coli [4] = test: Antibacterial activity against drug-resistant NDM1 producing Escherichia coli clinical isolate Ecl-13-62 after 16 to 20 hrs by broth microdilution method; type: functional; method in brief: as §1
# Escherichia coli [5] = test: Antibacterial activity against drug-resistant NDM1 producing Escherichia coli clinical isolate KP-13-58 after 16 to 20 hrs by broth microdilution method; type: functional; method in brief: as §1
# Staphylococcus aureus [6] = test: Antibacterial activity against methicillin-resistant Staphylococcus aureus clinical isolate 1208143 after 16 to 20 hrs by broth microdilution method; type: functional; method in brief: as §1
# Staphylococcus aureus [7] = test: Antibacterial activity against Staphylococcus aureus ATCC 29213 after 16 to 20 hrs by broth microdilution method; type: functional
# Method in brief: (§2)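 Broth microdilution per CLSI. Bacteria grown 4-6 h (about 10⁸ CFU/mL), then diluted to about 10⁶ CFU/mL. Medium: Mueller-Hinton broth, except Luria-Bertani broth for E. coli. Compounds in sterile water, twofold series 256-0.5 µg/mL, mixed 1:1 with inoculum, 37 °C for 16-20 h. MIC is the lowest concentration without visible growth. Duplicate wells; experiment repeated at least twice.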
# Klebsiella pneumoniae [8] = test: Antibacterial activity against drug-resistant carbapenemase producing Klebsiella pneumoniae clinical isolate KP-14-3 after 16 to 20 hrs by broth microdilution method; type: functional; method in brief: as §1
# Staphylococcus aureus [9] = test: Induction of inner membrane permeabilization in Staphylococcus aureus ATCC 29213 at 10 to 20 ug/ml measured every 2 mins for 12 mins by propidium iodide staining-based fluorescence assay; type: functional, organism-based
# Method in brief: (§3)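 Mid-log cells (~10⁸ CFU/mL) were suspended in PBS (S. aureus) or HEPES/glucose/KCl (E. coli). They were preincubated with propidium iodide for 30 min (S. aureus) or 40 min (E. coli), and baseline fluorescence was read for 8 min. Compound was added to 20 µg/mL final, and fluorescence (ex 535/em 617 nm) was read every 2 min for 12 min.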
# Enterococcus faecalis = test: Antibacterial activity against Enterococcus faecalis ATCC 29212 after 16 to 20 hrs by broth microdilution method; type: functional; method in brief: as §2
# Klebsiella pneumoniae [10] = test: Antibacterial activity against drug-resistant carbapenemase producing Klebsiella pneumoniae clinical isolate KP-14-5 after 16 to 20 hrs by broth microdilution method; type: functional; method in brief: as §1
# Klebsiella pneumoniae [11] = test: Antibacterial activity against drug-resistant carbapenemase producing Klebsiella pneumoniae clinical isolate KP-14-18 after 16 to 20 hrs by broth microdilution method; type: functional; method in brief: as §1
# Escherichia coli [12] = test: Antibacterial activity against Escherichia coli ATCC 25922 after 16 to 20 hrs by broth microdilution method; type: functional; method in brief: as §2
# Klebsiella pneumoniae [13] = test: Antibacterial activity against drug-resistant carbapenemase producing Klebsiella pneumoniae clinical isolate KP-13-45 after 16 to 20 hrs by broth microdilution method; type: functional; method in brief: as §1
# Escherichia coli [14] = test: Antibacterial activity against drug-resistant NDM1 producing Escherichia coli clinical isolate CF-15-61 after 16 to 20 hrs by broth microdilution method; type: functional; method in brief: as §1
# Escherichia coli [15] = test: Antibacterial activity against drug-resistant NDM1 producing Escherichia coli clinical isolate 1460 after 16 to 20 hrs by broth microdilution method; type: functional; method in brief: as §1
# Klebsiella pneumoniae [16] = test: Antibacterial activity against drug-resistant carbapenemase producing Klebsiella pneumoniae clinical isolate KP-13-54 after 16 to 20 hrs by broth microdilution method; type: functional; method in brief: as §1
# Staphylococcus aureus [17] = test: Antibacterial activity against methicillin-resistant Staphylococcus aureus clinical isolate 20131012632sau after 16 to 20 hrs by broth microdilution method; type: functional; method in brief: as §1
# Staphylococcus aureus [18] = test: Induction of cytoplasmic membrane depolarization in Staphylococcus aureus ATCC 29213 at 10 to 20 ug/ml measured every 2 mins for 12 mins by DiSC35 dye-based fluorescence assay; type: functional, organism-based
# Method in brief: (§4)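 Mid-log cells (~10⁸ CFU/mL) were suspended in PBS (S. aureus) or HEPES/glucose/KCl with EDTA (E. coli). They were preloaded with DiSC3(5) for 30 min (S. aureus) or 40 min (E. coli), and baseline fluorescence was read for 8 min. Compound was added to 20 µg/mL final, and fluorescence (ex 622/em 670 nm) was read every 2 min for 12 min. Water served as control.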
# [19] = Hemolytic activity in sheep RBC after 1 hr; type: ADME, cell-based, Ovis aries, Erythrocyte; details: sheep red blood cells (erythrocytes)
# Method in brief: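 Sheep red blood cells (150 µL suspension) mixed with 50 µL of compound dilutions (5120-10 µg/mL), 1 h at 37 °C, then centrifuged. Supernatant read at 540 nm. Percent hemolysis calculated relative to RBC-only control (0%) and 0.1% Triton X-100 (100%).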
# Staphylococcus aureus [20] = test: Antibacterial activity against methicillin-resistant Staphylococcus aureus clinical isolate 1-may after 16 to 20 hrs by broth microdilution method; type: functional; method in brief: as §1
# Escherichia coli [21] = test: Induction of inner membrane permeabilization in Escherichia coli ATCC 25922 at 10 to 20 ug/ml measured every 2 mins for 12 mins by propidium iodide staining-based fluorescence assay; type: functional, organism-based; method in brief: as §3
# Klebsiella pneumoniae [22] = test: Antibacterial activity against drug-resistant carbapenemase producing Klebsiella pneumoniae clinical isolate KP-14-1 after 16 to 20 hrs by broth microdilution method; type: functional; method in brief: as §1
# Staphylococcus aureus [23] = test: Antibacterial activity against methicillin-resistant Staphylococcus aureus clinical isolate 1104060 after 16 to 20 hrs by broth microdilution method; type: functional; method in brief: as §1
# Escherichia coli [24] = test: Antibacterial activity against drug-resistant NDM1 producing Escherichia coli clinical isolate EC-14-54 after 16 to 20 hrs by broth microdilution method; type: functional; method in brief: as §1
# Klebsiella pneumoniae [25] = test: Antibacterial activity against drug-resistant carbapenemase producing Klebsiella pneumoniae clinical isolate KP-14-45 after 16 to 20 hrs by broth microdilution method; type: functional; method in brief: as §1
# Klebsiella pneumoniae [26] = test: Antibacterial activity against drug-resistant carbapenemase producing Klebsiella pneumoniae clinical isolate KP-13-55 after 16 to 20 hrs by broth microdilution method; type: functional; method in brief: as §1
# Escherichia coli [27] = test: Antibacterial activity against drug-resistant NDM1 producing Escherichia coli clinical isolate Ecl-14-58 after 16 to 20 hrs by broth microdilution method; type: functional; method in brief: as §1
# Staphylococcus aureus [28] = test: Antibacterial activity against methicillin-resistant Staphylococcus aureus clinical isolate 20130911034sau after 16 to 20 hrs by broth microdilution method; type: functional; method in brief: as §1
# Staphylococcus aureus [29] = test: Antibacterial activity against methicillin-resistant Staphylococcus aureus clinical isolate 0906202 after 16 to 20 hrs by broth microdilution method; type: functional; method in brief: as §1
# Staphylococcus aureus [30] = test: Antibacterial activity against methicillin-resistant Staphylococcus aureus clinical isolate 1105183 cono7 after 16 to 20 hrs by broth microdilution method; type: functional; method in brief: as §1
# Escherichia coli [31] = test: Antibacterial activity against drug-resistant NDM1 producing Escherichia coli clinical isolate SM-15-84 after 16 to 20 hrs by broth microdilution method; type: functional; method in brief: as §1
# Escherichia coli [32] = test: Antibacterial activity against drug-resistant NDM1 producing Escherichia coli clinical isolate EA-14-61 after 16 to 20 hrs by broth microdilution method; type: functional; method in brief: as §1
# Salmonella enterica = test: Antibacterial activity against Salmonella enterica ATCC 13076 after 16 to 20 hrs by broth microdilution method; type: functional; method in brief: as §2
# Klebsiella pneumoniae [33] = test: Antibacterial activity against drug-resistant carbapenemase producing Klebsiella pneumoniae clinical isolate KP-14-8 after 16 to 20 hrs by broth microdilution method; type: functional; method in brief: as §1
# Klebsiella pneumoniae [34] = test: Antibacterial activity against drug-resistant carbapenemase producing Klebsiella pneumoniae clinical isolate KP-14-4 after 16 to 20 hrs by broth microdilution method; type: functional; method in brief: as §1
# Staphylococcus aureus [35] = test: Antibacterial activity against methicillin-resistant Staphylococcus aureus clinical isolate 1207007 after 16 to 20 hrs by broth microdilution method; type: functional; method in brief: as §1
# Escherichia coli [36] = test: Antibacterial activity against drug-resistant NDM1 producing Escherichia coli clinical isolate EC-13-49 after 16 to 20 hrs by broth microdilution method; type: functional; method in brief: as §1
# Escherichia coli [37] = test: Induction of cytoplasmic membrane depolarization in Escherichia coli ATCC 25922 at 10 to 20 ug/ml measured every 2 mins for 12 mins by DiSC35 dye-based fluorescence assay; type: functional, organism-based; method in brief: as §4
# Klebsiella pneumoniae [38] = test: Antibacterial activity against drug-resistant carbapenemase producing Klebsiella pneumoniae clinical isolate EC-13-23 after 16 to 20 hrs by broth microdilution method; type: functional; method in brief: as §1
# Klebsiella pneumoniae [39] = test: Antibacterial activity against drug-resistant carbapenemase producing Klebsiella pneumoniae clinical isolate KP-14-2 after 16 to 20 hrs by broth microdilution method; type: functional; method in brief: as §1
# Escherichia coli [40] = test: Antibacterial activity against drug-resistant NDM1 producing Escherichia coli clinical isolate Ecl-14-59 after 16 to 20 hrs by broth microdilution method; type: functional; method in brief: as §1
structure (smiles),measurement,setting,value
CCCCCCCC[N+](C)(C)CC(=O)Nc1ccc(C(=O)/C=C/c2ccc(F)cc2)cc1.[Cl-],MIC,Escherichia coli [1],16 µg/mL
same,MIC,Staphylococcus aureus [2],0.5 µg/mL
same,MIC,Escherichia coli [3],16 µg/mL
same,MIC,Escherichia coli [4],4 µg/mL
same,MIC,Escherichia coli [5],1 µg/mL
same,MIC,Staphylococcus aureus [6],2 µg/mL
same,MIC,Staphylococcus aureus [7],2 µg/mL
same,MIC,Klebsiella pneumoniae [8],8 µg/mL
same,Activity,Staphylococcus aureus [9],Active
same,MIC,Enterococcus faecalis,2 µg/mL
same,MIC,Klebsiella pneumoniae [10],4 µg/mL
same,MIC,Klebsiella pneumoniae [11],8 µg/mL
same,MIC,Escherichia coli [12],2 µg/mL
same,MIC,Klebsiella pneumoniae [13],4 µg/mL
same,MIC,Escherichia coli [14],4 µg/mL
same,MIC,Escherichia coli [15],8 µg/mL
same,MIC,Klebsiella pneumoniae [16],4 µg/mL
same,MIC,Staphylococcus aureus [17],2 µg/mL
same,Activity,Staphylococcus aureus [18],Active
same,HC50 at 1 h,[19],83 µg/mL
same,MIC,Staphylococcus aureus [20],1 µg/mL
same,Activity,Escherichia coli [21],Active
same,MIC,Klebsiella pneumoniae [22],4 µg/mL
same,MIC,Staphylococcus aureus [23],8 µg/mL
same,MIC,Escherichia coli [24],16 µg/mL
same,MIC,Klebsiella pneumoniae [25],8 µg/mL
same,MIC,Klebsiella pneumoniae [26],8 µg/mL
same,MIC,Escherichia coli [27],4 µg/mL
same,MIC,Staphylococcus aureus [28],0.5 µg/mL
same,MIC,Staphylococcus aureus [29],4 µg/mL
same,MIC,Staphylococcus aureus [30],1 µg/mL
same,MIC,Escherichia coli [31],16 µg/mL
same,MIC,Escherichia coli [32],4 µg/mL
same,MIC,Salmonella enterica,4 µg/mL
same,MIC,Klebsiella pneumoniae [33],4 µg/mL
same,MIC,Klebsiella pneumoniae [34],4 µg/mL
same,MIC,Staphylococcus aureus [35],0.5 µg/mL
same,MIC,Escherichia coli [36],4 µg/mL
same,Activity,Escherichia coli [37],Active
same,MIC,Klebsiella pneumoniae [38],2 µg/mL
same,MIC,Klebsiella pneumoniae [39],16 µg/mL
same,MIC,Escherichia coli [40],4 µg/mL
CCCCCCCC[N+](C)(C)CC(=O)Nc1ccc(C(=O)/C=C/c2ccc(OC)cc2)cc1.[Cl-],MIC,Escherichia coli [1],32 µg/mL
same,MIC,Staphylococcus aureus [2],0.5 µg/mL
same,MIC,Escherichia coli [3],8 µg/mL
same,MIC,Escherichia coli [4],8 µg/mL
same,MIC,Escherichia coli [5],1 µg/mL
same,MIC,Staphylococcus aureus [6],1 µg/mL
same,MIC,Staphylococcus aureus [7],1 µg/mL
same,MIC,Klebsiella pneumoniae [8],8 µg/mL
same,Activity,Staphylococcus aureus [9],Active
same,MIC,Enterococcus faecalis,2 µg/mL
same,MIC,Klebsiella pneumoniae [10],8 µg/mL
same,MIC,Klebsiella pneumoniae [11],16 µg/mL
same,MIC,Escherichia coli [12],4 µg/mL
same,MIC,Klebsiella pneumoniae [13],8 µg/mL
same,MIC,Escherichia coli [14],8 µg/mL
same,MIC,Escherichia coli [15],8 µg/mL
same,MIC,Klebsiella pneumoniae [16],8 µg/mL
same,MIC,Staphylococcus aureus [17],4 µg/mL
same,Activity,Staphylococcus aureus [18],Active
same,HC50 at 1 h,[19],124 µg/mL
same,MIC,Staphylococcus aureus [20],1 µg/mL
same,Activity,Escherichia coli [21],Active
same,MIC,Klebsiella pneumoniae [22],8 µg/mL
same,MIC,Staphylococcus aureus [23],8 µg/mL
same,MIC,Escherichia coli [24],4 µg/mL
same,MIC,Klebsiella pneumoniae [25],16 µg/mL
same,MIC,Klebsiella pneumoniae [26],16 µg/mL
same,MIC,Escherichia coli [27],8 µg/mL
same,MIC,Staphylococcus aureus [28],1 µg/mL
same,MIC,Staphylococcus aureus [29],1 µg/mL
same,MIC,Staphylococcus aureus [30],1 µg/mL
same,MIC,Escherichia coli [31],16 µg/mL
same,MIC,Escherichia coli [32],8 µg/mL
same,MIC,Salmonella enterica,4 µg/mL
same,MIC,Klebsiella pneumoniae [33],8 µg/mL
same,MIC,Klebsiella pneumoniae [34],4 µg/mL
same,MIC,Staphylococcus aureus [35],0.5 µg/mL
same,MIC,Escherichia coli [36],4 µg/mL
same,Activity,Escherichia coli [37],Active
same,MIC,Klebsiella pneumoniae [38],8 µg/mL
same,MIC,Klebsiella pneumoniae [39],2 µg/mL
same,MIC,Escherichia coli [40],8 µg/mL
